Source: ChEMBL document CHEMBL4715768, “Conjugation of N-acylhydrazone and 1,2,4-oxadiazole leads to the identification of active antimalarial agents” (Bioorg Med Chem, 2016)
The source made the active and inactive calls. The rule behind the calls is not given here.

Experiments:
[1] = test system: Plasmodium falciparum; experiment: Antimalarial activity against chloroquine-resistant blood stage Plasmodium falciparum W2 infected in human erythrocytes assessed as parasite growth inhibition at 10 ug/ml incubated for 24 hrs followed by [3H]-hypoxanthine addition and further incubated for 24 hrs followed by cooling and measured after 24 hrs by beta radiation counter analysis relative to control; assay type: functional; settings: W2, Erythrocyte, time 72 hrs
How it was run: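 P. falciparum W2 grown in human O+ erythrocytes in RPMI 1640 with 10% human plasma, at 1% parasitemia and 2.5% hematocrit. Compounds diluted with 4% DMSO and medium, tested in triplicate. [3H]-hypoxanthine incorporation read; inhibition calculated against untreated parasites.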

[2] = Hemolytic activity in human erythrocytes measured after 1 hr by microtiter plate method; assay type: ADME, cell-based, Erythrocyte; settings: read-out: CC50
How it was run: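 Fresh human O⁺ erythrocytes were washed three times in PBS and used at 1% hematocrit. Compounds dissolved in PBS were added in triplicate and incubated 1 h; saponin 1% v/v served as the full-lysis control. After centrifugation, haemoglobin released into the supernatant was read at 540 nm and hemolysis CC50 derived.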

[3] = test system: Hemozoin; experiment: Potency index, ratio of chloroquine IC50 to test compound IC50 for inhibition of beta-hematin formation measured after 24 hrs by spectrophotometry analysis
How it was run: (§1)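 Haemin (0.5 mg/mL in 0.2 M NaOH) was mixed with 3 M sodium acetate, 17.4 M acetic acid and compound, tested at up to 2.5 mM. Incubation was 24 h at 37 °C. Pellets were washed with DMSO twice and water, dissolved in 0.1 M NaOH, and read at 405 nm. Inhibition was taken against a no-compound control, at least twice in triplicate. Chloroquine was the positive control. CQ index = IC50 CQ / IC50 compound.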

[4] = test system: Plasmodium berghei; experiment: Antimalarial activity against Plasmodium berghei NK65 infected in Swiss mouse assessed as decrease in parasitemia at 100 mg/kg, ip qd administered via gavage for 4 consecutive days and measured up to 8 days by optical microscopy analysis; assay type: functional, organism-based; settings: time day <=8
How it was run: (§2)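 Adult Swiss mice (4-6 weeks, n=5/group) inoculated i.p. with 10⁶ P. berghei NK65-infected red cells. Dosing began 1 h post-infection, once daily for 4 consecutive days by oral gavage or i.p. Vehicle was DMSO 20% in saline. Tail blood smears were taken on days 4–8, methanol-fixed, panoptic-stained and read by light microscopy. Inhibition = [(C−T)/C]×100 versus vehicle controls. Means ± SEM.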

[5] = Selectivity index, ratio of CC50 for human HepG2 cells assessed as cell growth inhibition measured after 72 hrs by alamar blue assay to IC50 for chloroquine-resistant blood stage Plasmodium falciparum W2 infected in human erythrocytes assessed as parasite growth inhibition incubated for 24 hrs followed by [3H]-hypoxanthine addition and further incubated for 24 hrs followed by cooling and measured after 24 hrs by beta radiation counter analysis; assay type: toxicity, cell-based; settings: read-out: Ratio CC50/IC50
[6] = test system: Hemozoin; experiment: Inhibition of beta-hematin formation measured after 24 hrs by spectrophotometry analysis; how it was run: as §1
[7] = test system: Plasmodium berghei; experiment: Antimalarial activity against Plasmodium berghei NK65 infected in Swiss mouse assessed as decrease in parasitemia at 100 mg/kg, po qd administered via gavage for 4 consecutive days and measured up to 8 days by optical microscopy analysis; assay type: functional, organism-based; settings: time day <=8; how it was run: as §2
[8] = test system: Plasmodium berghei; experiment: Antimalarial activity against Plasmodium berghei NK65 infected in Swiss mouse assessed as increase in mouse survival at 100 mg/kg, po qd administered via gavage for 4 consecutive days and […] relative to control; assay type: functional, organism-based
How it was run: (§3)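 Swiss mice (n=5/group) infected i.p. with 10⁶ P. berghei NK65 red cells, then treated 1 h later, once daily for 4 days, orally by gavage or i.p. Vehicle was DMSO in saline. Survival was followed to 30 days post-infection and compared with vehicle by Mantel-Cox test. One experiment of two replicates.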

[9] = test system: Plasmodium falciparum; experiment: Antimalarial activity against chloroquine-resistant blood stage Plasmodium falciparum W2 infected in human erythrocytes assessed as parasite growth inhibition incubated for 24 hrs followed by [3H]-hypoxanthine addition and further incubated for 24 hrs followed by cooling and measured after 24 hrs by beta radiation counter analysis; assay type: functional, organism-based; settings: W2, Erythrocyte
How it was run: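 W2 P. falciparum cultured in O+ human erythrocytes in RPMI 1640 plus 10% human plasma, at 1% parasitemia and 2.5% hematocrit. At least five compound concentrations, each in triplicate. Growth measured as [3H]-hypoxanthine uptake relative to untreated parasites. IC50 derived from two independent experiments.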

[10] = Cytotoxicity against human HepG2 cells assessed as reduction in cell growth measured after 72 hrs by alamar blue assay; assay type: cell-based
How it was run: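 HepG2 cells in phenol red-free RPMI-1640 with 10% FBS were seeded at 10⁴ cells/well. After 24 h they were exposed to five concentrations in triplicate for 72 h at 37 °C, 5% CO₂. AlamarBlue (20%) was added for 24 h, and absorbance was read at 570/600 nm. CC50 came from non-linear regression, two independent experiments. Gentian violet served as the cytotoxic control.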

[11] = test system: Plasmodium berghei; experiment: Antimalarial activity against Plasmodium berghei NK65 infected in Swiss mouse assessed as decrease in parasitemia at 25 to 50 mg/kg, ip qd administered via gavage for 4 consecutive days and measured up to 8 days by optical microscopy analysis; assay type: functional, organism-based; settings: dose 25-50 mg/kg, time day <=8; how it was run: as §2
[12] = test system: Plasmodium berghei; experiment: Antimalarial activity against Plasmodium berghei NK65 infected in Swiss mouse assessed as effect on mouse survival at 25 to 50 mg/kg, ip qd administered via gavage for 4 consecutive days and […] by optical microscopy analysis; assay type: functional, organism-based; settings: dose 25-50 mg/kg; how it was run: as §3
[13] = test system: Plasmodium berghei; experiment: Antimalarial activity against Plasmodium berghei NK65 infected in Swiss mouse assessed as decrease in parasitemia at 50 mg/kg, po qd administered via gavage for 4 consecutive days and measured up to 8 days by optical microscopy analysis; assay type: functional, organism-based; settings: time day <=8; how it was run: as §2
[14] = test system: Plasmodium berghei; experiment: Antimalarial activity against Plasmodium berghei NK65 infected in Swiss mouse assessed as increase in mouse survival at 50 mg/kg, po qd administered via gavage for 4 consecutive days and […] relative to control; assay type: functional
How it was run: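 Swiss mice, 4–6 weeks, n=5 per group, infected i.p. with 10⁶ P. berghei NK65-infected red cells. Treated once daily for 4 consecutive days starting 1 h post-infection, dosed by oral gavage in 20% DMSO. Vehicle controls received DMSO in saline. Survival followed up to 30 days; Mantel-Cox test. One experiment of two replicates.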

COc1cc(/C=N/NC(=O)c2nc(-c3ccc(F)cc3)no2)ccc1O
inhibition at 10 µg/mL [1]: 24.7%

O=C(N/N=C/C=C/c1ccccc1)c1nc(-c2ccccc2)no1
inhibition at 10 µg/mL [1]: 51%

O=C(N/N=C/C=C/c1ccccc1)c1nc(-c2ccc(F)cc2)no1
inhibition at 10 µg/mL [1]: 34.3%

O=C(N/N=C/C=C/c1ccccc1)c1nc(-c2ccc(Br)cc2)no1
inhibition at 10 µg/mL [1]: 58.8%

Cc1ccc(-c2noc(C(=O)N/N=C/C=C/c3ccccc3)n2)cc1
inhibition at 10 µg/mL [1]: 52.7%

O=C(N/N=C/c1ccc2c(c1)OCO2)c1nc(-c2ccc(Br)cc2)no1
inhibition at 10 µg/mL [1]: 45.3%

COc1cc(/C=N/NC(=O)c2nc(-c3ccccc3)no2)ccc1O
inhibition at 10 µg/mL [1]: 55.4%

COc1cc(/C=N/NC(=O)c2nc(-c3ccc(C)cc3)no2)ccc1O
HC50 at 1 h [2]: > 100 µg/mL
Ratio IC50 [3]: 1.3
Activity [4]: inactive
selectivity ratio at 72 h [5]: 388
IC50 [6]: 600 µM
Activity [7]: inactive
inhibition at 10 µg/mL [1]: 61.1%
Activity [8]: inactive
IC50 [9]: 0.12 µM
CC50 at 72 h [10]: 46.6 µM

O[C@@H](c1cc(C(F)(F)F)nc2c(C(F)(F)F)cccc12)[C@H]1CCCCN1 [(S,R)-MEFLOQUINE]
selectivity ratio at 72 h [5]: 295
inhibition at 10 µg/mL [1]: 100%
IC50 [9]: 0.04 µM
CC50 at 72 h [10]: 11.8 µM

COc1cc(/C=N/NC(=O)c2nc(-c3ccc(Cl)cc3)no2)ccc1O
inhibition at 10 µg/mL [1]: 37%

COc1ccc(-c2noc(C(=O)N/N=C/c3ccc(O)c(OC)c3)n2)cc1
inhibition at 10 µg/mL [1]: 42.2%

COc1ccc(-c2noc(C(=O)N/N=C/c3ccc4c(c3)OCO4)n2)cc1
inhibition at 10 µg/mL [1]: 27.5%

COc1cc(/C=N/NC(=O)c2nc(-c3ccc([N+](=O)[O-])cc3)no2)ccc1O
HC50 at 1 h [2]: > 100 µg/mL
selectivity ratio at 72 h [5]: 74
IC50 [6]: > 2000 µM
inhibition at 10 µg/mL [1]: 68.7%
Activity [11]: Active
Activity [12]: inactive
IC50 [9]: 0.2 µM
CC50 at 72 h [10]: 14.8 µM

COc1cc(/C=N/NC(=O)c2nc(-c3ccc(Br)cc3)no2)ccc1O
HC50 at 1 h [2]: 33 µg/mL
Ratio IC50 [3]: 0.8
Activity [4]: inactive
selectivity ratio at 72 h [5]: 241
IC50 [6]: 900 µM
Activity [7]: inactive
inhibition at 10 µg/mL [1]: 71.1%
Activity [8]: inactive
IC50 [9]: 0.07 µM
CC50 at 72 h [10]: 16.9 µM

O=C(N/N=C/c1ccc2c(c1)OCO2)c1nc(-c2ccc(F)cc2)no1
inhibition at 10 µg/mL [1]: 31.6%

O=C(N/N=C/C=C/c1ccccc1)c1nc(-c2ccc(O)cc2)no1
inhibition at 10 µg/mL [1]: 39.1%

CCN(CC)CCCC(C)Nc1ccnc2cc(Cl)ccc12 (stereo unspecified) [CHLOROQUINE]
HC50 at 1 h [2]: > 100 µg/mL
Activity [13]: Active
Activity [14]: 100%
IC50 [6]: 800 µM

Cc1ccc(-c2noc(C(=O)N/N=C/c3ccc4c(c3)OCO4)n2)cc1
inhibition at 10 µg/mL [1]: 21.9%

O=C(N/N=C/c1ccc2c(c1)OCO2)c1nc(-c2ccccc2)no1
inhibition at 10 µg/mL [1]: 27.5%

O=C(N/N=C/c1ccc2c(c1)OCO2)c1nc(-c2ccc(O)cc2)no1
HC50 at 1 h [2]: > 100 µg/mL
Ratio IC50 [3]: 1
IC50 [6]: 800 µM
inhibition at 10 µg/mL [1]: 71.9%
IC50 [9]: 1.5 µM
CC50 at 72 h [10]: > 200 µM

O=C(N/N=C/C=C/c1ccccc1)c1nc(-c2ccc([N+](=O)[O-])cc2)no1
inhibition at 10 µg/mL [1]: 25.7%

COc1cc(/C=N/NC(=O)c2nc(-c3ccc(O)cc3)no2)ccc1O
HC50 at 1 h [2]: > 100 µg/mL
IC50 [6]: > 2000 µM
inhibition at 10 µg/mL [1]: 58.8%
IC50 [9]: 1.9 µM
CC50 at 72 h [10]: > 200 µM

O=C(N/N=C/C=C/c1ccccc1)c1nc(-c2ccc(Cl)cc2)no1
inhibition at 10 µg/mL [1]: 28.8%

COc1ccc(-c2noc(C(=O)N/N=C/C=C/c3ccccc3)n2)cc1
inhibition at 10 µg/mL [1]: 26.1%

O=C(N/N=C/c1ccc2c(c1)OCO2)c1nc(-c2ccc([N+](=O)[O-])cc2)no1
inhibition at 10 µg/mL [1]: 33.9%

O=C(N/N=C/c1ccc2c(c1)OCO2)c1nc(-c2ccc(Cl)cc2)no1
inhibition at 10 µg/mL [1]: 53%
